{"source": "ChEMBL document CHEMBL5303300", "about": "“EUbOPEN Chemogenomics Library - Multiplex” (2023)", "tested_on": "Fibroblast", "experiment": "Multiplex assay against human fibroblast", "assay_type": "toxicity, cell-based", "details": "number of replicates 2", "procedure,_shortened": "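Values for tubulin, mitochondrial-mass and membrane-permeability phenotypes are per cents of cells with healthy nuclei. These cells were identified by CellPathfinder machine-learning gating of live cells that had been stained at seeding with Hoechst33342, BioTracker Green Microtubule Cytoskeleton Dye, MitoTracker Red and Annexin V Alexa Fluor 680 and imaged on a CQ1 microscope at 37°C and 5% CO2 after compound addition. The gating first set Hoechst high-intensity objects apart from normal cells, then split normal cells into healthy, pyknosed or fragmented nuclei, and pyknosed cells into mitotic or apoptotic.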", "key": {"[1]": {"details": "12 h, 1 µM, compound concentration 1 uM"}, "[2]": {"details": "12 h, 10 µM, compound concentration 10 uM"}, "[3]": {"details": "24 h, 1 µM, compound concentration 1 uM"}, "[4]": {"details": "24 h, 10 µM, compound concentration 10 uM"}, "[5]": {"details": "48 h, 1 µM, compound concentration 1 uM"}, "[6]": {"details": "48 h, 10 µM, compound concentration 10 uM"}}, "note": "Several values for one entry are separate records, joined by “and”; a condition that tells them apart may be missing. Identical values can stand only once.", "data": [{"smiles": "CN1CCc2cc(Nc3ncc(C(F)(F)F)c(NCc4cc[nH]n4)n3)ccc2C1", "values": [{"measurement": "Population Apoptotic (%)", "setting": "[1]", "result": "63% and 62%"}, {"measurement": "Population Fragmented Nuclei (%)", "setting": "[1]", "result": "7% and 19%"}, {"measurement": "Population Healthy Nuclei (%)", "setting": "[1]", "result": "63% and 58%"}, {"measurement": "Population Hoechst High Intensity Objects (%)", "setting": "[1]", "result": 0, "unit": "%"}, {"measurement": "Population Membrane Permeable-Phenotype (%)", "setting": "[1]", "result": "3% and 6%"}, {"measurement": "Population Mitochondria Different-Phenotype (%)", "setting": "[1]", "result": "0% and 1%"}, {"measurement": "Population Mitotic Cells (%)", "setting": "[1]", "result": "36% and 37%"}, {"measurement": "Population Normal (%)", "setting": "[1]", "result": 100, "unit": "%"}, {"measurement": "Population Pyknosed Nuclei (%)", "setting": "[1]", "result": "28% and 22%"}, {"measurement": "Population Tubulin-Different-Phenotype (%)", "setting": "[1]", "result": "1% and 4%"}, {"measurement": "Total Cell Count", "setting": "[1]", "result": "133 and 168"}, {"measurement": "Population Apoptotic (%)", "setting": "[2]", "result": "70% and 60%"}, {"measurement": "Population Fragmented Nuclei (%)", "setting": "[2]", "result": "19% and 24%"}, {"measurement": "Population Healthy Nuclei (%)", "setting": "[2]", "result": "60% and 63%"}, {"measurement": "Population Hoechst High Intensity Objects (%)", "setting": "[2]", "result": 0, "unit": "%"}, {"measurement": "Population Membrane Permeable-Phenotype (%)", "setting": "[2]", "result": "9% and 11%"}, {"measurement": "Population Mitochondria Different-Phenotype (%)", "setting": "[2]", "result": 1, "unit": "%"}, {"measurement": "Population Mitotic Cells (%)", "setting": "[2]", "result": "29% and 40%"}, {"measurement": "Population Normal (%)", "setting": "[2]", "result": 100, "unit": "%"}, {"measurement": "Population Pyknosed Nuclei (%)", "setting": "[2]", "result": "20% and 11%"}, {"measurement": "Population Tubulin-Different-Phenotype (%)", "setting": "[2]", "result": "16% and 18%"}, {"measurement": "Total Cell Count", "setting": "[2]", "result": "180 and 262"}, {"measurement": "Population Apoptotic (%)", "setting": "[3]", "result": "84% and 80%"}, {"measurement": "Population Fragmented Nuclei (%)", "setting": "[3]", "result": 15, "unit": "%"}, {"measurement": "Population Healthy Nuclei (%)", "setting": "[3]", "result": "40% and 50%"}, {"measurement": "Population Hoechst High Intensity Objects (%)", "setting": "[3]", "result": 0, "unit": "%"}, {"measurement": "Population Membrane Permeable-Phenotype (%)", "setting": "[3]", "result": "3% and 12%"}, {"measurement": "Population Mitochondria Different-Phenotype (%)", "setting": "[3]", "result": 0, "unit": "%"}, {"measurement": "Population Mitotic Cells (%)", "setting": "[3]", "result": "15% and 20%"}, {"measurement": "Population Normal (%)", "setting": "[3]", "result": "100% and 99%"}, {"measurement": "Population Pyknosed Nuclei (%)", "setting": "[3]", "result": "43% and 34%"}, {"measurement": "Population Tubulin-Different-Phenotype (%)", "setting": "[3]", "result": 3, "unit": "%"}, {"measurement": "Total Cell Count", "setting": "[3]", "result": "133 and 161"}, {"measurement": "Population Apoptotic (%)", "setting": "[4]", "result": "61% and 84%"}, {"measurement": "Population Fragmented Nuclei (%)", "setting": "[4]", "result": "26% and 20%"}, {"measurement": "Population Healthy Nuclei (%)", "setting": "[4]", "result": "56% and 61%"}, {"measurement": "Population Hoechst High Intensity Objects (%)", "setting": "[4]", "result": 0, "unit": "%"}, {"measurement": "Population Membrane Permeable-Phenotype (%)", "setting": "[4]", "result": "9% and 12%"}, {"measurement": "Population Mitochondria Different-Phenotype (%)", "setting": "[4]", "result": "3% and 1%"}, {"measurement": "Population Mitotic Cells (%)", "setting": "[4]", "result": "38% and 15%"}, {"measurement": "Population Normal (%)", "setting": "[4]", "result": "100% and 99%"}, {"measurement": "Population Pyknosed Nuclei (%)", "setting": "[4]", "result": "16% and 17%"}, {"measurement": "Population Tubulin-Different-Phenotype (%)", "setting": "[4]", "result": "17% and 19%"}, {"measurement": "Total Cell Count", "setting": "[4]", "result": "185 and 253"}, {"measurement": "Population Apoptotic (%)", "setting": "[5]", "result": "88% and 72%"}, {"measurement": "Population Fragmented Nuclei (%)", "setting": "[5]", "result": "24% and 15%"}, {"measurement": "Population Healthy Nuclei (%)", "setting": "[5]", "result": "40% and 67%"}, {"measurement": "Population Hoechst High Intensity Objects (%)", "setting": "[5]", "result": 0, "unit": "%"}, {"measurement": "Population Membrane Permeable-Phenotype (%)", "setting": "[5]", "result": "8% and 14%"}, {"measurement": "Population Mitochondria Different-Phenotype (%)", "setting": "[5]", "result": 0, "unit": "%"}, {"measurement": "Population Mitotic Cells (%)", "setting": "[5]", "result": "11% and 27%"}, {"measurement": "Population Normal (%)", "setting": "[5]", "result": "100% and 99%"}, {"measurement": "Population Pyknosed Nuclei (%)", "setting": "[5]", "result": "35% and 16%"}, {"measurement": "Population Tubulin-Different-Phenotype (%)", "setting": "[5]", "result": "10% and 12%"}, {"measurement": "Total Cell Count", "setting": "[5]", "result": "122 and 133"}, {"measurement": "Population Apoptotic (%)", "setting": "[6]", "result": "65% and 59%"}, {"measurement": "Population Fragmented Nuclei (%)", "setting": "[6]", "result": "26% and 22%"}, {"measurement": "Population Healthy Nuclei (%)", "setting": "[6]", "result": "51% and 57%"}, {"measurement": "Population Hoechst High Intensity Objects (%)", "setting": "[6]", "result": 0, "unit": "%"}, {"measurement": "Population Membrane Permeable-Phenotype (%)", "setting": "[6]", "result": "5% and 9%"}, {"measurement": "Population Mitochondria Different-Phenotype (%)", "setting": "[6]", "result": "1% and 0%"}, {"measurement": "Population Mitotic Cells (%)", "setting": "[6]", "result": "34% and 40%"}, {"measurement": "Population Normal (%)", "setting": "[6]", "result": 100, "unit": "%"}, {"measurement": "Population Pyknosed Nuclei (%)", "setting": "[6]", "result": "22% and 19%"}, {"measurement": "Population Tubulin-Different-Phenotype (%)", "setting": "[6]", "result": "14% and 19%"}, {"measurement": "Total Cell Count", "setting": "[6]", "result": "184 and 251"}]}]}
